Experimental data published in ChEMBL document CHEMBL1158748, “Microbial hydroxylation of bufalin by Cunninghamella blakesleana and Mucor spinosus” (J Nat Prod, 2005).

What was measured:
Type in all cases: functional, cell-based
Bel-7402 = assay: Cytotoxicity against human Bel7402 cells after 72 hrs by MTT assay; details: Bel-7402, 72 h
Procedure, shortened: (§1)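 Cells kept in RPMI 1640 with 10% (v/v) FBS and plated in 96-well plates. Test compounds added at dilutions of 10^-3-10² µmol/L, then incubated 72 h at 37 °C under 5% CO₂. Survival read by MTT. IC50 taken as the concentration (µmol/L) giving 50% inhibition of cell growth.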

HeLa = assay: Cytotoxicity against human HeLa cells after 72 hrs by MTT assay; procedure, shortened: as §1
BGC-823 = assay: Cytotoxicity against human BGC823 cells after 72 hrs by MTT assay; details: BGC-823, 72 h; procedure, shortened: as §1

SMILES	IC50 (Bel-7402)	IC50 (HeLa)	IC50 (BGC-823)
C[C@]12CC[C@H](O)C[C@H]1CC[C@@H]1[C@@H]2CC[C@]2(C)[C@@H](c3ccc(=O)oc3)CC[C@]12O [BUFALIN]	7 nM	28 nM	45 nM
C[C@]12CC[C@H](O)C[C@H]1C[C@H](O)[C@@H]1[C@@H]2C[C@H](O)[C@]2(C)[C@@H](c3ccc(=O)oc3)CC[C@]12O	2900 nM	60 nM	5300 nM
C[C@]12CC[C@H](O)C[C@H]1CC[C@@H]1[C@@H]2C[C@@H](O)[C@]2(C)[C@@H](c3ccc(=O)oc3)CC[C@]12O	26 nM	7.6 nM	31 nM
C[C@]12CC[C@H](O)C[C@H]1CC[C@@H]1[C@@H]2C[C@H](O)[C@]2(C)[C@@H](c3ccc(=O)oc3)CC[C@]12O	410 nM	60 nM	420 nM
C[C@]12CC[C@H](O)C[C@@]1(O)C[C@H](O)[C@@H]1[C@@H]2CC[C@]2(C)[C@@H](c3ccc(=O)oc3)CC[C@]12O	–	22 nM	–
